In brackets after ≈: the same amount, converted by molar mass.
Columns and labels:
Rattus norvegicus [1] = assay: Dose required to decrease heart rate after iv injection to spinal rats; type: functional
Method in brief: (§1)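 Male Chbb:THOM rats, 200–250 g, under pentobarbital sodium 50 mg/kg ip, atropine sulfate 1 mg/kg sc, trachea cannulated. Medulla cut at C1, brain destroyed, artificially ventilated. Jugular iv injections given cumulatively, dose doubled every 2 min, 3 doses per animal, top cumulative dose 10 mg/kg. ECG-triggered tachograph heart rate. D150 (dose lowering rate 150 beats/min) read graphically from log dose–response curves; n = 6 rats.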

[2] = Partition coefficient (logD7.4); conditions: octanol/water, pH 7.4
Rattus norvegicus [3] = organism: Rattus norvegicus; assay: Evaluated for decreased heart rate in spinal rats, relative activity was determined; type: functional; method in brief: as §1
[4] = Dissociation constant (pKa); type: physicochemical
[5] = EC30 ratio of maximal driving frequency to atrial rate in isolated guinea pig atria; type: functional, Cardiac atrium
Method in brief: (§2)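 Ratios of EC30 values from isolated guinea pig atria. Atrial rate was measured in spontaneously beating atria at 37 °C after at least 30 min of equilibration, until rate varied by no more than 5 beats/min. Contractility was measured in left atria driven at 2.5 Hz, 30 °C. Maximal driving frequency was found by stepwise pacing. Compound was added cumulatively, concentration doubled every 10 min.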

Cavia porcellus [6] = organism: Cavia porcellus; assay: Evaluated for decrease in spontaneous frequency of atrial rate in isolated guinea pig atria; type: functional; conditions: Cardiac atrium
Method in brief: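 Atria dissected from guinea pigs of various breeds (300–500 g, either sex) and suspended in modified Tyrode's solution gassed with 98% O2/2% CO2, resting tension 1 g. Spontaneously beating atria at 37 °C, equilibrated at least 30 min until rate stable within 5 beats/min. Drug added cumulatively, concentration doubled every 10 min. EC30 = concentration reducing predrug rate by 30%, read from curves.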

Cavia porcellus [7] = organism: Cavia porcellus; assay: Evaluated for decrease in maximal driving frequency in isolated guinea pig atria; type: functional
Method in brief: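 Guinea pig left atria in modified Tyrode's gassed 98% O2/2% CO2, 1 g resting tension, driven with 1 ms pulses at 3× threshold. Runs separated by 5 min at 0.5 Hz. Control is the mean of 3 predrug runs; the value is the mean of runs at 5 and 10 min after each cumulative addition, concentration doubled every 10 min. EC30 read from curves.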

[8] = EC30 ratio of contractility to atrial rate in isolated guinea pig atria; type: functional, Cardiac atrium; method in brief: as §2
Cavia porcellus [9] = organism: Cavia porcellus; assay: Evaluated for decrease in contractility in isolated guinea pig atria; type: functional
Method in brief: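 Electrically driven left guinea pig atria (300–500 g, either sex) in modified Tyrode's gassed 98% O2/2% CO2, 30 °C, 1 g resting tension. Stimulation 3 ms rectangular pulses at 1.5× threshold, 2.5 Hz, after 20 min equilibration. Isometric force in grams. Concentrations added cumulatively, doubled every 10 min, one atrium per experiment. EC30 (30% fall from predrug value) read from curves.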

[10] = Ratio of contractility to atrial rate in isolated guinea pig atria; type: functional, Cardiac atrium; method in brief: as §2

SMILES | D150 (Rattus norvegicus [1]) | logD [2] | Relative activity (Rattus norvegicus [3]) | pKa [4] | Ratio [5] | EC30 (Cavia porcellus [6]) [µg/mL] | EC30 (Cavia porcellus [7]) [µg/mL] | Ratio [8] | EC30 (Cavia porcellus [9]) [µg/mL] | Ratio [10]
Brc1cccc(Br)c1N(C1=NCCN1)C1CCCCC1 | 2.6 mg/kg | 0.14 | 0.24 | 11.3 |  |  |  |  |  | 
CC(C)N(C1=NCCN1)c1c(Br)cccc1Br | 2.3 mg/kg | -0.82 | 0.27 | 11.2 |  |  |  |  |  | 
C=C[C@H]1CN2CC[C@H]1C[C@@H]2[C@@H](O)c1ccnc2ccc(OC)cc12 [QUINIDINE] |  |  |  |  | 0.9 | 7.2 (≈ 22.2 µM) | 6.5 (≈ 20 µM) | 8.6 | 62 (≈ 191 µM) | 
CC(C)CCN(C1=NCCN1)c1c(Br)cccc1Br | 1.3 mg/kg | 0.16 | 0.48 | 10.9 |  |  |  |  |  | 
Brc1cccc(Br)c1N(CC1CCCC1)C1=NCCN1 | 1.3 mg/kg | 0.32 | 0.48 | 10.9 |  |  |  |  |  | 
Fc1cccc(C(F)(F)F)c1N(CC1CC1)C1=NCCN1 | 1.8 mg/kg | -0.95 | 0.34 | 10.7 |  |  |  |  |  | 
Brc1ccc(N(CC2CC2)C2=NCCN2)cc1Br | >>10 mg kg-1 |  | <<0.062 |  |  |  |  |  |  | 
C=CCN(C1=NCCN1)c1c(Br)cccc1Br | 1.5 mg/kg | -0.75 | 0.41 | 10.7 |  |  |  |  |  | 
C=C(C)CCN(C1=NCCN1)c1c(Br)cccc1Br | 1.03 mg/kg | 0.02 | 0.6 | 10.9 |  |  |  |  |  | 
Fc1cccc(F)c1N(CC1CC1)C1=NCCN1 | 4.8 mg/kg | -1.41 | 0.13 | 10.3 |  |  |  |  |  | 
COc1ccc(CCN(C)CCCC(C#N)(c2ccc(OC)c(OC)c2)C(C)C)cc1OC (configuration not stated) |  |  |  |  |  | 0.2 (≈ 0.44 µM) | 6.5 (≈ 14.3 µM) |  | 0.24 (≈ 0.528 µM) | 1.2
Brc1ccccc1N(CC1CC1)C1=NCCN1 | 4.4 mg/kg | -1.3 | 0.14 | 11.2 |  |  |  |  |  | 
Brc1cccc(Br)c1N(CC1CCC1)C1=NCCN1 | 1.2 mg/kg | -0.06 | 0.52 | 10.9 |  |  |  |  |  | 
Clc1cccc(Cl)c1N(CC1CC1)C1=NCCN1 | 0.65 mg/kg | -0.92 | 0.95 | 10.9 |  |  |  |  |  | 
C=CCCN(C1=NCCN1)c1c(Br)cccc1Br | 1 mg/kg | -0.63 | 0.62 | 11.2 |  |  |  |  |  | 
Brc1ccc(Br)c(N(CC2CC2)C2=NCCN2)c1 | 5 mg/kg | -0.52 | 0.12 | 11 |  |  |  |  |  | 
Brc1cccc(N(CC2CC2)C2=NCCN2)c1Br | 7.5 mg/kg | -0.41 | 0.083 | 11.1 |  |  |  |  |  | 
C/C=C/CN(C1=NCCN1)c1c(Br)cccc1Br | 0.7 mg/kg | -0.49 | 0.88 | 11 |  |  |  |  |  | 
Brc1cccc(Br)c1N(Cc1ccccc1)C1=NCCN1 | 2.5 mg/kg | -0.05 | 0.25 | 10.4 |  |  |  |  |  | 
Brc1cccc(Br)c1N(Cc1cccs1)C1=NCCN1 | 1.9 mg/kg | -0.1 | 0.33 | 10.5 |  |  |  |  |  | 

SMILES | D150 (Rattus norvegicus [1]) | logD [2] | Relative activity (Rattus norvegicus [3]) | pKa [4] | Ratio [5] | EC30 (Cavia porcellus [6]) [µg/mL] | EC30 (Cavia porcellus [7]) [µg/mL] | Ratio [8] | EC30 (Cavia porcellus [9]) [µg/mL] | Ratio [10]
CCCCCN(C1=NCCN1)c1c(Br)cccc1Br | 1.6 mg/kg | 0.32 | 0.39 | 11 |  |  |  |  |  | 
CC(C)=CCN(C1=NCCN1)c1c(Br)cccc1Br | 3.5 mg/kg | -0.14 | 0.18 | 10.8 |  |  |  |  |  | 
CN(C1=NCCN1)c1c(Br)cccc1Br | 1.4 mg/kg |  |  | 10.7 |  |  |  |  |  | 
Cc1cccc(Cl)c1N(CC1CC1)C1=NCCN1 | 1.85 mg/kg | -0.99 | 0.34 | 11.3 |  |  |  |  |  | 
C=C(C)CN(C1=NCCN1)c1c(Br)cccc1Br | 2.1 mg/kg | -0.66 | 0.3 | 10.7 |  |  |  |  |  | 
N=C(N)N(CC1CC1)c1c(Br)cccc1Br | >10 mg/kg | -0.63 | <0.062 | 11.9 |  |  |  |  |  | 
C=CCN(C1=NCCN1)c1c(Cl)cccc1Cl [ALINIDINE] | 2.5 mg/kg | -1.66 | 0.25 | 10.4 |  |  |  |  |  | 
Fc1cccc(Cl)c1N(CC1CC1)C1=NCCN1 | 0.74 mg/kg | -0.98 | 0.84 | 10.8 |  |  |  |  |  | 
Brc1cccc(Br)c1N(CC1CCCCC1)C1=NCCN1 | 6.5 mg/kg | 0.27 | 0.095 | 11.2 |  |  |  |  |  | 
CCCCN(C1=NCCN1)c1c(Br)cccc1Br | 1.35 mg/kg | -2.5 | 0.46 | 11 |  |  |  |  |  | 
Brc1ccc(N(CC2CC2)C2=NCCN2)c(Br)c1 | 10 mg/kg | -0.31 | 0.062 | 11.2 |  |  |  |  |  | 
Fc1cccc(Br)c1N(CC1CC1)C1=NCCN1 | 1.5 mg/kg | -1.03 | 0.41 | 10.7 |  |  |  |  |  | 
Clc1cccc(Br)c1N(CC1CC1)C1=NCCN1 | 0.42 mg/kg | -0.79 | 1.48 | 10.8 |  |  |  |  |  | 
CCN(C1=NCCN1)c1c(Br)cccc1Br | 0.75 mg/kg | -1.01 | 0.83 | 11.1 |  |  |  |  |  | 
C#CCN(C1=NCCN1)c1c(Br)cccc1Br | 1.25 mg/kg | -0.18 | 0.5 | 10.1 |  |  |  |  |  | 
Brc1cccc(Br)c1N(CC1CC1)C1=NCCCN1 | 1.1 mg/kg | -1.03 | 0.56 | 12.4 |  |  |  |  |  | 
Brc1cccc(Br)c1N(Cc1ccco1)C1=NCCN1 | 2.8 mg/kg | -0.52 | 0.22 | 10.5 |  |  |  |  |  | 
Brc1cccc(Br)c1N(C1=NCCN1)C1CCCC1 | 1 mg/kg | -0.29 | 0.62 | 11.2 |  |  |  |  |  | 
CCCN(C1=NCCN1)c1c(Br)cccc1Br | 0.65 mg/kg | -0.55 | 0.95 | 11 |  |  |  |  |  | 
CC(C)CN(C1=NCCN1)c1c(Br)cccc1Br | 1.35 mg/kg | -0.64 | 0.46 | 11 |  |  |  |  |  | 
